Results from ChEMBL document CHEMBL3877306, “Triazole Ureas Act as Diacylglycerol Lipase Inhibitors and Prevent Fasting-Induced Refeeding” (J Med Chem, 2017).
The source made the active and inactive calls. No cut-off for these calls is given here.

How the values were obtained:
[1] = target: T1, Monoacylglycerol lipase ABHD6 (Homo sapiens, UniProt Q9BV23); experiment: Inhibition of human ABHD6 using 2-AG as natural substrate by fluorescence based assay
T1 sequence (Q9BV23 whole entry): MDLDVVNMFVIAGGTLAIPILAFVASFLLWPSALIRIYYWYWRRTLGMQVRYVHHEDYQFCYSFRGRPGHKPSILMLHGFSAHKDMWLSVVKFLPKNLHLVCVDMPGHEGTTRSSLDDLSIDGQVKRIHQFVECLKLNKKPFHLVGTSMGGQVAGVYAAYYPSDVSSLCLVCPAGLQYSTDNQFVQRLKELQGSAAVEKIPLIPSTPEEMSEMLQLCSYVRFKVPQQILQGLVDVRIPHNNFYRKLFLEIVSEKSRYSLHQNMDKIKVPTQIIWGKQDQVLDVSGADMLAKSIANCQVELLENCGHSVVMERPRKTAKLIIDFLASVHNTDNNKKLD
Procedure, shortened: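 Coupled fluorescence assay: 2-AG hydrolysis detected via glycerol kinase, glycerol-3-phosphate oxidase and HRP (0.2 U/mL each), 0.125 mM ATP and 10 µM Amplifu Red. Conditions: 25 µM 2-AG, 0.5% acetonitrile, 5% DMSO, ABHD6 membrane protein 40 µg/mL final. n = 4.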

Mus musculus [2] = species on record: Mus musculus; experiment: Selectivity ratio of IC50 for ABHD6 in mouse brain membrane proteome to IC50 for DAGLalpha in mouse brain membrane proteome; assay type: cell membranes
Procedure, shortened: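 Ratio of DAGLα and ABHD6 […] values, both from competitive gel ABPP in mouse brain membrane proteome. Inhibitor was preincubated 30 min at r.t., then MB064 (250 nM final) was added for 20 min. Band intensities were normalized to vehicle and fitted with a variable-slope curve. n = 3.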

Mus musculus [3] = experiment: Reduction in carbohydrate oxidation in 18 hrs fasted C57Bl/6J mouse model of fasting-induced refeeding at 50 mg/kg, ip administered as single dose 30 mins prior to refeeding measured after 20 mins; assay type: functional, organism-based
Mus musculus [4] = experiment: Ex vivo inhibition of FP-TAMRA probe binding to carboxylesterase in mouse liver at 3 to 50 mg/kg, ip after 4 hrs by gel-based competitive activity based protein profiling assay; assay type: functional, organism-based
[5] = target: T2, Diacylglycerol lipase-alpha (Mus musculus, UniProt Q6WQJ1); experiment: (§1) Inhibition of MB064 probe binding to DAGLalpha in mouse brain membrane proteome preincubated for 30 mins followed by MB064 probe addition measured after 20 mins by gel-based competitive activity based protein profiling assay; assay type: cell membranes
T2 sequence (Q6WQJ1 whole entry): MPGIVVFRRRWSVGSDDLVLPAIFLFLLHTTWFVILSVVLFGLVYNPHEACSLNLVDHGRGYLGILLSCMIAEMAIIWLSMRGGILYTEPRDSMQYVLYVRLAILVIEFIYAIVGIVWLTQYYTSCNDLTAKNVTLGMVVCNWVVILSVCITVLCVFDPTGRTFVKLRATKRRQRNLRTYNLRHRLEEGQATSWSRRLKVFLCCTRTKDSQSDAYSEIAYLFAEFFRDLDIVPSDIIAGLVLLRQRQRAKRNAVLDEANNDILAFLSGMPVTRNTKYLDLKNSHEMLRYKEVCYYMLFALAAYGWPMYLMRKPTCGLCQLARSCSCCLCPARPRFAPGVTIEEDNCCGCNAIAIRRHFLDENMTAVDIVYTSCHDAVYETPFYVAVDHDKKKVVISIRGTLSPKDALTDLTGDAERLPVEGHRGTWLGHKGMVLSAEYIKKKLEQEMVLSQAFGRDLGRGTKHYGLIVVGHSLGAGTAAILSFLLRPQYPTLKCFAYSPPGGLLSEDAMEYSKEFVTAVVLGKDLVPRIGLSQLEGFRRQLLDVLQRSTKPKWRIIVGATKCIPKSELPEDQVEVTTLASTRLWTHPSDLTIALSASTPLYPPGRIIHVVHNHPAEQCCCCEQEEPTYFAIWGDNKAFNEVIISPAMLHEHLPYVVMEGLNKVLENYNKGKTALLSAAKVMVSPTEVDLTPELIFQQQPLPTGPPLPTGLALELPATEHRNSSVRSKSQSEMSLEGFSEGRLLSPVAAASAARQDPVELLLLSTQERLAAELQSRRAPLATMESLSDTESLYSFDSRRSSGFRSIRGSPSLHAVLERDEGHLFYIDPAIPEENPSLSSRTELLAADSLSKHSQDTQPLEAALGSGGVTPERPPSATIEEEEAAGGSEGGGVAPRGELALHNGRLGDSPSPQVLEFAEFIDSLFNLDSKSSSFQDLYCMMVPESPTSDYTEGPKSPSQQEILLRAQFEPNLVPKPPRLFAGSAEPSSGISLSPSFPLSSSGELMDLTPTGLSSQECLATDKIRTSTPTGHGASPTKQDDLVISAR
Procedure, shortened: (§2)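 Mouse brain membrane proteome (2 mg/mL) preincubated with inhibitor or DMSO vehicle for 30 min at r.t., then labelled with MB064 at 250 nM final for 20 min at r.t. and quenched in Laemmli buffer. Fluorescent bands were quantified against vehicle set to 100%, and IC50 was taken from a variable-slope log(inhibitor) vs normalized response fit. n = 3.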

[6] = target: T3, Diacylglycerol lipase-alpha (Mus musculus) (UniProt Q6WQJ1); experiment: as §1; assay type: cell membranes; procedure, shortened: as §2
T3 sequence (whole entry): T2 sequence (Q6WQJ1 whole entry)

Mus musculus [7] = experiment: Toxicity in 18 hrs fasted C57Bl/6J mouse model of fasting-induced refeeding assessed as effect on locomotor activity at 50 mg/kg, ip administered as single dose 30 mins prior to refeeding measured after 24 hrs; assay type: organism-based; settings: in vivo
Mus musculus [8] = experiment: Inhibition of fasting-induced refeeding in 18 hrs fasted C57Bl/6J mouse at 50 mg/kg, ip administered as single dose 30 mins prior to refeeding measured up to 4 hrs; assay type: functional, organism-based
Mus musculus [9] = experiment: Increase in fat oxidation in 18 hrs fasted C57Bl/6J mouse model of fasting-induced refeeding at 50 mg/kg, ip administered as single dose 30 mins prior to refeeding measured after 20 mins; assay type: functional, organism-based
[10] = target: T4, Monoacylglycerol lipase ABHD6 (Mus musculus, UniProt Q8R2Y0); experiment: Inhibition of MB064 probe binding to ABHD6 in mouse brain membrane proteome preincubated for 30 mins followed by MB064 probe addition measured after 20 mins by gel-based competitive activity based protein profiling assay; assay type: cell membranes; procedure, shortened: as §2
T4 sequence (Q8R2Y0 whole entry): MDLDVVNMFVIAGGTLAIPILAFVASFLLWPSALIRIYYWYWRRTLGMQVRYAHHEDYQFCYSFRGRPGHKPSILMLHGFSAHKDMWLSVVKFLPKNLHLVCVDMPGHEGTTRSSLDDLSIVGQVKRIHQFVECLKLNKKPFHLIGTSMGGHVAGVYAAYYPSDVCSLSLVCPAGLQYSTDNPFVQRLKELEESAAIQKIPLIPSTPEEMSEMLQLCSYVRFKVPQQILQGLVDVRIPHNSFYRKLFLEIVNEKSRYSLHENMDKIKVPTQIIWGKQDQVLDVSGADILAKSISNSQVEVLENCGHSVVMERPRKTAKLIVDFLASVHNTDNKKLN

IC50 [1]: 2.51 nM
Ratio IC50 (Mus musculus [2]): 126
IC50 [5]: 0.631 nM
inhibition [6]: Dose-dependent effect
IC50 [10]: 79.4 nM
Structure (SMILES): C#CCO[C@@H]1CC[C@H](Cc2ccccc2)N(C(=O)n2ncc(C(O)(c3ccc(F)cc3)c3ccc(F)cc3)n2)C1
Activity (Mus musculus [3]): Active
inhibition (Mus musculus [4]): Active
Activity (Mus musculus [7]): Non-Toxic
inhibition (Mus musculus [8]): Active
Activity (Mus musculus [9]): Active
